Source: ChEMBL document CHEMBL1921732, “Alkaloids from the Chinese vine Gnetum montanum” (J Nat Prod, 2011)
pIC50: −log10 of the molar value. Calls of active or inactive are those of the source. No cut-off for these calls is given here.

Tests used:
Pseudomonas aeruginosa [1] = assay: Antibacterial activity against Pseudomonas aeruginosa PAO1 assessed as growth inhibition at 87.5 uM; assay type: functional; details: read-out: GI
Staphylococcus aureus = assay: Antibacterial activity against methicillin-resistant Staphylococcus aureus 01A1095 assessed as growth inhibition at 350 uM after 19 hrs; assay type: functional
Summary of the method: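 Strain 01A1095 optical-density viability assay in caMH broth at 1980 CFU/well. Compounds were in DMSO (final 1.75%) and added before the bacteria. Plates were incubated at 37°C until OD620 reached 0.7-0.8, cooled 30 min and read at 620 nm. Vehicle served as the uninhibited-growth control and ciprofloxacin at 500 µg/mL as the kill control in internal control wells.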

[2] = Selectivity ratio of antimicrobial activity for Pseudomonas aeruginosa PAO1 over methicillin-resistant Staphylococcus aureus 01A1095; assay type: functional
Pseudomonas aeruginosa [3] = assay: Antibacterial activity against Pseudomonas aeruginosa PAO1; assay type: functional, organism-based
Pseudomonas aeruginosa [4] = assay: Antibacterial activity against Pseudomonas aeruginosa PAO1 assessed as growth inhibition at 175 uM; assay type: functional; details: read-out: GI
Pseudomonas aeruginosa [5] = assay: Antibacterial activity against Pseudomonas aeruginosa PAO1 assessed as growth inhibition at 350 uM; assay type: functional, organism-based

Compound | growth inhibition (GI) (Staphylococcus aureus) | growth inhibition (GI) (Pseudomonas aeruginosa [5]) | also measured
COc1cc2c3c(cc4cc(O)c(O)cc4c3c1O)[N+](C)(C)CC2 | inactive | – | inhibition of growth at 87.5 µM (Pseudomonas aeruginosa [1]): 59%
O=C([O-])C(F)(F)F.Oc1cc2c(cc1O)[C@@H]1c3ccc(O)c(O)c3C[C@H]3Cc4cc(O)c(O)cc4[N+]31CC2 (some centres undefined) | – | – | Selectivity ratio [2]: 36; pIC50 (Pseudomonas aeruginosa [3]): 5.01; MIC (Pseudomonas aeruginosa [3]): 35 µM; inhibition of growth at 350 µM (Staphylococcus aureus; 01A1095, 19 h, read-out: GI): 55%
COc1cc2c3c(c1O)-c1cc(O)c(O)cc1CC3[N+](C)(C)CC2 (racemic) | inactive | – | inhibition of growth at 175 µM (Pseudomonas aeruginosa [4]): 59%
COc1cc2c(cc1O)C(Cc1ccc(O)c(O)c1)[N+](C)(C)CC2 (racemic) | inactive | inactive | –
COc1cc2c(cc1O)C(Cc1ccc(O)cc1)[N+](C)(C)CC2 (racemic) | inactive | inactive | –
C[N+]1(C)CCc2cc(O)c(O)cc2C1Cc1ccc(O)c(O)c1 (racemic) | inactive | inactive | –
